Measured values from ChEMBL document CHEMBL3774374, “The Effect of Small Molecules on Sterol Homeostasis: Measuring 7-Dehydrocholesterol in Dhcr7-Deficient Neuro2a Cells and Human Fibroblasts” (J Med Chem, 2016).
The source made the active and inactive calls. The rule behind the calls is not given here.

Assays:
N2a [1] = assay: Decrease in 7-DHC levels in Dhcr7-deficient mouse Neuro2a cells at 1 uM by LC-MS/GC-MS analysis; format: functional, cell-based
Procedure, shortened: (§1)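 Dhcr7-deficient Neuro2a cells (13000/well, 0.5% FBS medium) on predeposited compound, 24 h at 37 °C. Hoechst-stained and imaged to count cells. Lysed in methanol containing isotope-labelled sterol standards, derivatized with PTAD 20 min at RT, then isocratic C18 UPLC-MS/SRM. Remaining extract silylated with BSTFA for GC-MS, quantified against d7-cholesterol. Follow-up runs in triplicate.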

N2a [2] = assay: Decrease in lanosterol levels in mouse Neuro2a cells by LC-MS analysis; format: functional, cell-based
Procedure, shortened: (§2)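 Control Neuro2a cells (10000/well, 0.5% FBS) on compound, 24 h. Hoechst cell count, then methanol lysis with labelled standards (d7-7-DHC, 13C3-desmosterol, 13C3-lanosterol), PTAD derivatization 20 min at RT, UPLC-MS SRM. GC-MS of silylated extract for further sterols.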

N2a [3] = assay: Decrease in desmosterol levels in mouse Neuro2a cells by LC-MS analysis; format: functional, cell-based; procedure, shortened: as §2
[4] = target: T1, 3-beta-hydroxysteroid-Delta(8),Delta(7)-isomerase (Mus musculus) (UniProt P70245); assay: Inhibition of delta 8-7 isomerase in Dhcr7-deficient mouse Neuro2a cells assessed as decrease in 7-DHC levels at 1 uM by LC-MS/GC-MS analysis; format: cell-based; procedure, shortened: as §1
T1 sequence (whole entry): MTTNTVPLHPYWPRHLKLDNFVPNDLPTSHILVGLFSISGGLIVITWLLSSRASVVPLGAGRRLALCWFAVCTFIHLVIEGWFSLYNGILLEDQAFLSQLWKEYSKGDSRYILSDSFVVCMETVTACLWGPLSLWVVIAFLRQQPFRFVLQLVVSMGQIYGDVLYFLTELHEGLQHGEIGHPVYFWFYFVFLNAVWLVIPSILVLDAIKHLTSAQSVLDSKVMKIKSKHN

[5] = target: T2, Delta(24)-sterol reductase (Mus musculus) (UniProt Q8VCH6); assay: Inhibition of C-24 reductase in Dhcr7-deficient mouse Neuro2a cells assessed as increase in zymosterol levels at 1 uM by LC-MS/GC-MS analysis; format: cell-based; procedure, shortened: as §1
T2 sequence (whole entry): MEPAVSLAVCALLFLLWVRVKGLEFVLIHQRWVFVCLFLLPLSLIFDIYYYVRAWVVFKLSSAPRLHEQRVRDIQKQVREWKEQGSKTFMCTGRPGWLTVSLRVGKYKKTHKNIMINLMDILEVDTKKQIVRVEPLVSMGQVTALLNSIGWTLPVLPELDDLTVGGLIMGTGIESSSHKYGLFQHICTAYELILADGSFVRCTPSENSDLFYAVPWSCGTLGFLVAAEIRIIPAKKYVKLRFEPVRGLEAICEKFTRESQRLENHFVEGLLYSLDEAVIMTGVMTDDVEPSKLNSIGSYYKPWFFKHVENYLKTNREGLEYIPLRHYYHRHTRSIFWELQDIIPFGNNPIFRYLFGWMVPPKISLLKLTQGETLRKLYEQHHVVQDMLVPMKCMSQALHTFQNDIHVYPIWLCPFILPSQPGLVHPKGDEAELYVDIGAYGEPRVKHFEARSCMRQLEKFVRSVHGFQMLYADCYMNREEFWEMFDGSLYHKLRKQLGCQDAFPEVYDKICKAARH

[6] = target: T1, 3-beta-hydroxysteroid-Delta(8),Delta(7)-isomerase (Mus musculus); assay: Inhibition of delta 8-7 isomerase in mouse Neuro2a cells assessed as decrease in 7-DHC levels at 1 uM by LC-MS/GC-MS analysis; format: cell-based; procedure, shortened: as §2
[7] = target: T2, Delta(24)-sterol reductase (Mus musculus); assay: Inhibition of C-24 reductase in Dhcr7-deficient mouse Neuro2a cells assessed as increase in desmosterol levels at 1 uM by LC-MS/GC-MS analysis; format: cell-based; procedure, shortened: as §1
[8] = target: T2, Delta(24)-sterol reductase (Mus musculus); assay: Inhibition of DR24 in mouse Neuro2a cells assessed as decrease in 7-DHC levels at 1 uM by LC-MS/GC-MS analysis; format: cell-based; procedure, shortened: as §2
[9] = target: T2, Delta(24)-sterol reductase (Mus musculus); assay: Inhibition of DR24 in Dhcr7-deficient mouse Neuro2a cells assessed as decrease in 7-DHC levels at 1 uM by LC-MS/GC-MS analysis; format: cell-based; procedure, shortened: as §1
[10] = target: 3-beta-hydroxysteroid-Delta(8),Delta(7)-isomerase (Homo sapiens) (UniProt Q15125); assay: Inhibition of delta 8-7 isomerase in human SLOS fibroblasts assessed as decrease in 7-DHC levels at 10 nM after 5 days by LC-MS/GC-MS analysis
Procedure, shortened: (§3)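 SLOS patient skin fibroblasts (passage 8–20) grown in 96-well plates in delipidated serum with compound for 5 days; three different SLOS lines. Sterols quantified by PTAD-derivatized UPLC-MS plus GC-MS; 7-DHC expressed as percentage of untreated cells.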

[11] = target: T2, Delta(24)-sterol reductase (Mus musculus); assay: Inhibition of DR24 in Dhcr7-deficient mouse Neuro2a cells assessed as decrease in 7-DHC levels at 200 nM after 24 hrs by LC-MS analysis; format: cell-based
Procedure, shortened: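 384-well screen: Dhcr7-deficient Neuro2a cells (13000/well, 0.5% FBS) with compound at 20 or 200 nM (five wells each), 24 h at 37 °C. Cells counted after Hoechst imaging, then methanol lysis with d7-7-DHC standard, PTAD derivatization 20 min at RT, UPLC-MS SRM (7-DHC 560→365). Read-out is pg 7-DHC per cell.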

[12] = target: T3, Delta(24)-sterol reductase (Homo sapiens) (UniProt Q15392); assay: Inhibition of DR24 in human SLOS fibroblasts assessed as decrease in 7-DHC levels at 10 nM after 5 days by LC-MS/GC-MS analysis; procedure, shortened: as §3
T3 sequence (whole entry): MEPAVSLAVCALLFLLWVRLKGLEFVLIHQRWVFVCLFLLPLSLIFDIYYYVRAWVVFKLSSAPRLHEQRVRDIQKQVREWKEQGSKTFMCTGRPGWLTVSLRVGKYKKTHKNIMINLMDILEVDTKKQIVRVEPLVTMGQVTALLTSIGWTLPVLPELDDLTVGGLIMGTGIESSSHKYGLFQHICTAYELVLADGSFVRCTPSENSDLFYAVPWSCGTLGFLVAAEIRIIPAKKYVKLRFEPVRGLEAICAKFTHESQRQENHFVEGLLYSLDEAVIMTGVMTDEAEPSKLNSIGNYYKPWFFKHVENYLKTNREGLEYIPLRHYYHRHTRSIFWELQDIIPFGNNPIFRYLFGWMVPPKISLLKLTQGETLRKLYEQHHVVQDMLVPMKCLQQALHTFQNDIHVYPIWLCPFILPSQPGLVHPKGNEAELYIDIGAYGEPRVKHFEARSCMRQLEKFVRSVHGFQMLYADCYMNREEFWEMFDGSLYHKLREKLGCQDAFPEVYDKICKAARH

[13] = target: T1, 3-beta-hydroxysteroid-Delta(8),Delta(7)-isomerase (Mus musculus); assay: Inhibition of delta 8-7 isomerase in Dhcr7-deficient mouse Neuro2a cells assessed as decrease in 7-DHC levels at 200 nM after 24 hrs by LC-MS analysis; format: cell-based
Procedure, shortened: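 384-well screen: Dhcr7-deficient Neuro2a cells (13000/well) dispensed in 0.5% FBS medium onto predeposited compound (five wells each at 20 and 200 nM) and incubated 24 h at 37 °C. Nuclei Hoechst-stained and counted by automated imaging. Cells lysed in MeOH with deuterated and 13C standards, then derivatised with PTAD for 20 min at RT. 7-DHC measured by isocratic UPLC-MS (SRM) and expressed as pg per cell; DMSO wells served as controls.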

Fibroblast = assay: Decrease in cholesterol levels in human SLOS fibroblasts at 10 nM after 5 days by LC-MS/GC-MS analysis; format: functional, cell-based; procedure, shortened: as §3
[14] = Cytotoxicity against human SLOS fibroblasts at 5 uM after 5 days by Cell Titer assay; format: cell-based; conditions: fibroblast, 120 h
[15] = target: T4, Lanosterol 14-alpha demethylase (Mus musculus, UniProt Q8K0C4); assay: Inhibition of CYP51 in Dhcr7-deficient mouse Neuro2a cells assessed as decrease in 7-DHC levels at 1 uM by LC-MS/GC-MS analysis; format: cell-based
T4 sequence (Q8K0C4 whole entry): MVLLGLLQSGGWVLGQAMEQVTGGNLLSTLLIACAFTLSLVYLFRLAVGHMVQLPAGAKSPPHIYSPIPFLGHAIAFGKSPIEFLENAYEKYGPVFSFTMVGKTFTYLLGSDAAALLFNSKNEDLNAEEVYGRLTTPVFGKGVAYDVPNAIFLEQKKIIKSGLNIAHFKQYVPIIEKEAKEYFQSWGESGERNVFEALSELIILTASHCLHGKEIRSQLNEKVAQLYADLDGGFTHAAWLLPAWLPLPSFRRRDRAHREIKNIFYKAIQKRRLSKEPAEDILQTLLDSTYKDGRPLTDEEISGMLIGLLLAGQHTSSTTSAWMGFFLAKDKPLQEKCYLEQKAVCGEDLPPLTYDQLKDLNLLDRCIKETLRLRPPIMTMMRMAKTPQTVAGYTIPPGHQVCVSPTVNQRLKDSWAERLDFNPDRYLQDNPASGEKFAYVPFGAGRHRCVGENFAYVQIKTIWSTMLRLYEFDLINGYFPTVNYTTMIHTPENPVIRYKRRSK
Procedure, shortened: (§4)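 Follow-up (verification) assay in 96-well plates, run as the 384-well screen, in triplicate, at varying compound concentrations. Cells counted by Hoechst imaging, washed with PBS, then lysed in MeOH with BHT/TPP and isotope standards (d7-Chol, d7-7-DHC, 13C3-Des, 13C3-Lan). Sterols derivatised with PTAD for 20 min at RT and quantified by C18 UPLC-MS (SRM). Remaining sample silylated with BSTFA and run on GC-MS, quantified against d7-Chol.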

[16] = target: T1, 3-beta-hydroxysteroid-Delta(8),Delta(7)-isomerase (Mus musculus); assay: Inhibition of delta 8-7 isomerase in Dhcr7-deficient mouse Neuro2a cells assessed as increase in zymosterol levels at 1 uM by LC-MS/GC-MS analysis; format: cell-based; procedure, shortened: as §4
[17] = target: T1, 3-beta-hydroxysteroid-Delta(8),Delta(7)-isomerase (Mus musculus); assay: Inhibition of delta 8-7 isomerase in Dhcr7-deficient mouse Neuro2a cells assessed as increase in zymostenol levels at 1 uM by LC-MS/GC-MS analysis; format: cell-based; procedure, shortened: as §4
[18] = target: T1, 3-beta-hydroxysteroid-Delta(8),Delta(7)-isomerase (Mus musculus); assay: Inhibition of delta 8-7 isomerase in Dhcr7-deficient mouse Neuro2a cells assessed as decrease in cholesterol levels at 1 uM by LC-MS/GC-MS analysis; format: cell-based; procedure, shortened: as §4

Chain of 3-beta-hydroxysteroid-Delta(8),Delta(7)-isomerase (Homo sapiens) (Q15125 whole entry): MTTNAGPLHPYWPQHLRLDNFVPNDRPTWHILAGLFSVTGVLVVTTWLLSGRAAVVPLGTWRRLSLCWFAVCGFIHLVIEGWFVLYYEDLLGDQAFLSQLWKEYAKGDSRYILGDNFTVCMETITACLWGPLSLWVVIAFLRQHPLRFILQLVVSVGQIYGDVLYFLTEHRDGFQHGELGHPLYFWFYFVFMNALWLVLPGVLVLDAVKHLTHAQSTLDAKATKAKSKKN

CCCC1O[C@@H]2C[C@H]3[C@@H]4CCC5=CC(=O)C=C[C@]5(C)[C@H]4[C@@H](O)C[C@]3(C)[C@]2(C(=O)CO)O1 (some centres undefined)
Activity (N2a [1]): Active

CCN(CC)CCO[C@H]1CC[C@@]2(C)C(=CC[C@@H]3[C@@H]2CC[C@]2(C)C(=O)CC[C@@H]32)C1
Activity (N2a [1]): Active

C[C@H]1c2cccc(O)c2C(=O)C2=C(O)[C@]3(O)C(=O)C(C(N)=O)=C(O)[C@@H](N(C)C)[C@@H]3[C@@H](O)[C@@H]21
Activity (N2a [1]): Active

Clc1ccccc1CNC[C@H]1CC[C@H](CNCc2ccccc2Cl)CC1
Activity (N2a [2]): Active | Activity (N2a [3]): Active

O=C(CCCN1CCC(O)(c2ccc(Cl)cc2)CC1)c1ccc(F)cc1
Activity (N2a [2]): Active | Activity (N2a [3]): Active

O=c1n(CCCN2CCN(c3cccc(Cl)c3)CC2)nc2ccccn12
Activity (N2a [2]): Active | Activity (N2a [3]): Active

Oc1ccc2c(c1)CC[C@H](c1ccccc1)[C@@H]2c1ccc(OCCN2CCCC2)cc1
inhibition [4]: Active | inhibition [5]: Active | Activity (decrease in 7-DHC levels) [6]: Active | inhibition [7]: Active | Decrease in 7-DHC levels (active/inactive call) [8]: Active | inhibition [9]: Active

Cc1c(-c2ccc(O)cc2)n(Cc2ccc(OCCN3CCCCCC3)cc2)c2ccc(O)cc12 [BAZEDOXIFENE]
inhibition [10]: Active | inhibition [11]: Active | inhibition [12]: Active | inhibition [4]: Active | Activity (decrease in 7-DHC levels) [6]: Active | inhibition [13]: Active | Activity (Fibroblast): inactive | Activity [14]: Toxic | Decrease in 7-DHC levels (active/inactive call) [8]: Active | inhibition [9]: Active

c1ccc(-c2ccc(C(c3ccccc3)n3ccnc3)cc2)cc1 (centres undefined) [BIFONAZOLE]
inhibition (INH) [15]: Active

Clc1ccccc1C(c1ccccc1)(c1ccccc1)n1ccnc1 [CLOTRIMAZOLE]
inhibition (INH) [15]: Active

Clc1ccc(COC(Cn2ccnc2)c2ccc(Cl)cc2Cl)cc1 (centres undefined) [ECONAZOLE]
inhibition (INH) [15]: Active

C[C@]12CC[C@@H]3c4ccc(O)cc4C[C@@H](CCCCCCCCC[S+]([O-])CCCC(F)(F)C(F)(F)F)[C@H]3[C@@H]1CC[C@@H]2O (some centres undefined) [FULVESTRANT]
inhibition [12]: Active | Activity (Fibroblast): inactive | Activity [14]: Toxic | inhibition [9]: Active

Clc1ccc(COC(Cn2ccnc2)c2ccc(Cl)cc2Cl)c(Cl)c1 (centres undefined) [MICONAZOLE]
inhibition (INH) [15]: Active

O=C(c1ccc(OCCN2CCCCC2)cc1)c1c(-c2ccc(O)cc2)sc2cc(O)ccc12 [RALOXIFENE]
inhibition [10]: Active | inhibition [12]: Active | inhibition [4]: Active | inhibition [5]: Active | Activity (decrease in 7-DHC levels) [6]: Active | inhibition [7]: Active | Activity (Fibroblast): inactive | Activity [14]: Toxic | Decrease in 7-DHC levels (active/inactive call) [8]: Active | inhibition [9]: Active

CC/C(=C(\c1ccccc1)c1ccc(OCCN(C)C)cc1)c1ccccc1 [TAMOXIFEN]
inhibition [10]: Active | inhibition [16]: Active | inhibition [17]: Active | inhibition [12]: Active | inhibition [4]: Active | Activity (decrease in 7-DHC levels) [6]: Active | inhibition [18]: Active | Activity (Fibroblast): inactive | Activity [14]: Toxic | Decrease in 7-DHC levels (active/inactive call) [8]: Active | inhibition [9]: Active
